Records with an inconclusive call do not appear.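 How the source made its calls, unless noted: active means viability at or below 27.92% in each of two runs, the all-compound median minus 4 SD; inconclusive means no clear call, values can overlap the other calls; inactive means the rest.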
Tests used:
[1] = OD615 S. cerevisiae growth inhibition, permissive medium, pilot counter-assay, permissive growth control for S. cerevisiae lifespan shortening project (AID 705;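 active means growth inhibition above 25% in both replicates, a cutoff set 3 SD above the mean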); conditions: OD615, 24 h, at 10 µM, stronger effect = higher value
Outline: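 System – S. cerevisiae with engineered DeaD lifespan system · Buffer or medium – SC raffinose/galactose permissive medium · Schedule – cells pre-grown 4 h, then 24 h compound exposure, 30 °C humidified · Technique – culture turbidity as optical density at 615 nm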

[2] = Restrictive medium S. cerevisiae growth inhibition, OD615, pilot screen of yeast lifespan reduction project, restrictive growth control (AID 706;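 active means growth inhibition above a set limit, 3 SD over mean compound inhibition, in both replicates, cut at about 43% in these data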;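 further: modified DeaD lifespan yeast strain shifted to restrictive glucose medium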); conditions: OD615, 48 h, at 10 µM, stronger effect = higher value
Outline: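 Material: engineered S. cerevisiae DeaD strain / Medium: glucose-based CSMM-D restrictive medium / Compound: single dose of 10 µM compound final, 0.25% DMSO / Timing: 4 h pre-incubation, 48 h exposure at 30 °C / Technique: OD615 absorbance reading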

[3] = viability gain of MRP-1-high H69AR cells under doxorubicin, pilot screen, MRP-1 activator project, CellTiter-Glo, duplicate (AID 807;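 active means viability increase at or above a cutoff of the median across tested compounds plus 3 SD, cut at about 8.5% in these data, passing the limit was not always enough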;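 further: compound pretreatment 18-22 h then 72 h combined with doxorubicin; 0% = doxorubicin alone and 100% = vehicle without doxorubicin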); conditions: H69AR viability with doxorubicin, CellTiter-Glo luminescence; at 10 µM; stronger effect = higher value
[4] = growth suppression of beta-catenin knockout HCT116, pilot screen, human colon tumor cells (AID 823;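 active means cell viability at or below a set limit in both duplicate runs, the limit being the all-compound median minus 4 SD, cut at about 23% in these data, passing the limit was not always enough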;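 further: 0% = wells killed by 20 µM Hyamine and 100% = untreated DMSO cell wells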); conditions: CellTiter-Glo, 60 h, at 10 µM, stronger effect = lower value
[5] = growth suppression of PTEN-deleted HCT116, pilot screen, cell-based, HCT116 clonal line, CellTiter-Glo (AID 824); conditions: 60 h, at 10 µM, stronger effect = lower value;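 further: 0% = 20 µM Hyamine control and 100% = vehicle cell control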
[6] = inhibitors of the yeast RAM network, pilot screen, dse1pr::URA3 reporter, 5-FOA selection (AID 869;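 active means inhibition over a set limit, the all-compound mean plus 3 SD, in both replicate runs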;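 further: 0% = DMSO wells with no growth and 100% = 10 µM 1-NA-PP1 with full growth; RAM network block rescues cells from 5-FOA so hits raise OD615 growth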); conditions: S. cerevisiae dse1pr::URA3 5-FOA growth, OD615, 2 d; at 10 µM; stronger effect = higher value; strain carries analog-sensitive mutant Cbk1 kinase
[7] = RAM signaling pathway blockade in yeast – S. cerevisiae, Pdr1DBD-CYC8 efflux-inhibited sensitized strain, primary screen (AID 1298;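 active means RAM network inhibition above 8.4% in each of two replicates, 3 SD over the compound average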;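 further: 0% = DMSO untreated cells without growth and 100% = 10 µM 1-NA-PP1 full growth; higher means more yeast growth rescued from 5-FOA killing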); conditions: S. cerevisiae cbk1-as DSE1-URA3 strain, 5-FOA growth OD615, 2 d; at 50 µM; stronger effect = higher value

O=C(CN1CCCCC1)Nc1nnc(-c2ccccc2)s1
inactive: growth inhibition [1] -11.4% | growth inhibition [2] -5.87% | viability increase [3] 1.16% | viability [4] 95.2% | viability [5] 98.5% | inhibition [6] 0.38% | RAM network inhibition [7] 0.64%

Cc1oc(-c2ccccc2)nc1CS(=O)CC(=O)N1CCc2ccccc2C1 (stereo not drawn)
inactive: growth inhibition [1] 5.38% | growth inhibition [2] 22.9% | viability increase [3] -2.89% | viability [4] 97.8% | viability [5] 99.8% | inhibition [6] 1.62% | RAM network inhibition [7] 1.69%

O=C(NC1CCCCCCC1)c1ccc(CNc2c(N3CCOCC3)c(=O)c2=O)cc1
inactive: growth inhibition [1] 1.56% | growth inhibition [2] 8.42% | viability increase [3] 0.25% | viability [4] 100% | viability [5] 95.6% | inhibition [6] 0.71% | RAM network inhibition [7] 0.92%

Cc1c(C(=O)N2CCC(C(N)=O)CC2)sc(N)c1C#N
inactive: growth inhibition [1] -12.1% | growth inhibition [2] -8.07% | viability increase [3] -0.41% | viability [4] 94.7% | viability [5] 99.1% | inhibition [6] 2.91% | RAM network inhibition [7] 9.2%

Cc1ccc(S(=O)(=O)Cc2ccc(C(=O)N3CCN(c4ccccn4)CC3)o2)cc1
inactive: growth inhibition [1] -6.39% | growth inhibition [2] -3.59% | viability increase [3] -4.22% | viability [4] 87.1% | viability [5] 79.8% | inhibition [6] 1.25% | RAM network inhibition [7] 3.12%

Cn1c(=O)c2c(nc(NC3CCCCC3)n2Cc2ccccc2)n(C)c1=O
inactive: growth inhibition [1] -0.82% | growth inhibition [2] 4.89% | viability increase [3] -3.11% | viability [4] 78.9% | viability [5] 75.5% | inhibition [6] 2.92% | RAM network inhibition [7] 3.48%

C=CCn1cc(C(=O)N2CCN(C)CC2)c(=O)c2cc(S(=O)(=O)N3CCCC3)ccc21
inactive: growth inhibition [1] -6.54% | growth inhibition [2] -12.6% | viability increase [3] -0.09% | viability [4] 105% | viability [5] 106% | inhibition [6] 0.73% | RAM network inhibition [7] 3.9%

CCOC(=O)c1ccc(NC(=O)NS(=O)(=O)c2ccc(C)cc2)cc1
inactive: growth inhibition [1] -7.83% | growth inhibition [2] -3.95% | viability increase [3] -1.46% | viability [4] 105% | viability [5] 94% | inhibition [6] 3.13% | RAM network inhibition [7] 6.08%

COc1cccc(NS(=O)(=O)c2nc3nc(C)cc(C)n3n2)c1
inactive: growth inhibition [1] -10.2% | growth inhibition [2] -2.87% | viability increase [3] -1.57% | viability [4] 108% | viability [5] 98.9% | inhibition [6] 2.01% | RAM network inhibition [7] -1%

CCOc1ccc(C(=O)CCNC(Cc2cnc[nH]2)C(=O)O)cc1 (stereo not drawn)
inactive: growth inhibition [1] 5.56% | growth inhibition [2] 8.23% | viability increase [3] -2.31% | viability [4] 95.1% | viability [5] 92.7% | inhibition [6] 2.15% | RAM network inhibition [7] 4.96%

COc1cc(CC(=O)O)c(C(C)=O)cc1OC
inactive: growth inhibition [1] 0.26% | growth inhibition [2] 0.155% | viability increase [3] -1.29% | viability [4] 100% | viability [5] 102% | inhibition [6] 0.365% | RAM network inhibition [7] -0.36%

Cc1nc(Cc2nnc(SCc3nc(N)nc(Nc4ccccc4C)n3)o2)cs1
inactive: growth inhibition [1] -3.24% | growth inhibition [2] 20.5% | viability increase [3] -1.28% | viability [4] 98.7% | viability [5] 97.5% | inhibition [6] 0.85% | RAM network inhibition [7] 5.96%

O=C1c2ccccc2NC(c2ccc3c(c2)OCCO3)N1c1ccc2c(c1)OCCO2 (stereo not drawn)
inactive: growth inhibition [1] -5.15% | growth inhibition [2] 6.69% | viability increase [3] -2.17% | viability [4] 90.5% | viability [5] 79.5% | inhibition [6] 0.615% | RAM network inhibition [7] 0.98%

CCN(CC)CC(O)COc1ccccc1C(=O)CCc1ccccc1 (stereo not drawn)
inactive: growth inhibition [1] -17.4% | growth inhibition [2] -14.3% | viability increase [3] -4.88% | viability [4] 73% | viability [5] 80.5% | inhibition [6] 0.58% | RAM network inhibition [7] 4.17%

— PubChem BioAssay
